# Assay results reported in ChEMBL document CHEMBL2069283, “C-N bond formation under Cu-catalysis: synthesis and in vitro evaluation of N-aryl substituted thieno[2,3-d]pyrimidin-4(3H)-ones against chorismate mutase” (Bioorg Med Chem, 2012).
# pIC50: −log10 of the molar value.
# Target: T1, Intracellular chorismate mutase (Mycobacterium tuberculosis) (UniProt P9WIC1)
# T1 sequence (whole entry): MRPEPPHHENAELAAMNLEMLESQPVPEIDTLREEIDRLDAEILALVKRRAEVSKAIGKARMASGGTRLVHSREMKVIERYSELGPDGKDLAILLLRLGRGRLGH
# Experiment: Inhibition of Mycobacterium tuberculosis chorismate mutase at 50 uM using chorismate substrate by spectrophotometry
# Procedure, shortened: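 His-tagged MtCM expressed in E. coli BL21(DE3) and purified by Ni-NTA. Started with 180 pmol enzyme, 5 min at 37 °C, stopped with 1 N HCl. Prephenate formation read at A274 against no-enzyme blanks. % inhibition = 100 − residual activity.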
row,Compound,inhibition [%]
1,O=C(c1ccccc1I)N1CCc2c(sc3ncn(-c4ccccc4)c(=O)c23)C1,12.6
2,O=c1c2c3c(sc2ncn1-c1ccc(F)cc1)CCCC3,12.8
3,O=c1c2c3c(sc2ncn1-c1ccccc1)CCCC3,35.6
4,O=c1c2c3c(sc2ncn1-c1ccccc1)CNCC3,36.2
5,O=Cc1cccc(-n2cnc3sc4c(c3c2=O)CCCC4)c1,45.3
6,O=c1c2c3c(sc2ncn1-c1ccc2ccccc2c1)CCCC3,33
7,Cc1csc2ncn(-c3ccc(F)cc3)c(=O)c12,17.7
8,O=c1c2c3c(sc2ncn1-c1ccc(F)cc1)CCCCC3,14.6
9,CC(C)(C)OC(=O)N1CCc2c(sc3ncn(-c4ccccc4)c(=O)c23)C1,37.2
10,O=c1c2c3c(sc2ncn1-c1ccccc1)CCCCC3,13
11,CC(C)(C)OC(=O)N1CCc2c(sc3ncn(-c4cccc(C=O)c4)c(=O)c23)C1,49.9
12,O=c1c2c3c(sc2ncn1-c1cccc(Cl)c1)CCCC3,42.5
13,COc1cccc(-n2cnc3sc4c(c3c2=O)CCCC4)c1,47

# Target: T2, Intracellular chorismate mutase (Mycobacterium tuberculosis, UniProt P9WIC1)
# T2 sequence (P9WIC1 whole entry): T1 sequence (whole entry)
# Experiment: Inhibition of Mycobacterium tuberculosis chorismate mutase using chorismate substrate in dose response study by spectrophotometry
row,Compound,pIC50
1,COc1cc(CCNc2c([N+](=O)[O-])cc(C(=O)O)cc2S(N)(=O)=O)cc(OC)c1,> 5.00
2,CC(C)(C)OC(=O)N1CCc2c(sc3ncn(-c4cccc(C=O)c4)c(=O)c23)C1,4.62
3,COc1cccc(-n2cnc3sc4c(c3c2=O)CCCC4)c1,4.70
